# Test results as given in ChEMBL document CHEMBL4665815, “Di-bromo-Based Small-Molecule Inhibitors of the PD-1/PD-L1 Immune Checkpoint” (J Med Chem, 2020).
# pEC50, pIC50: −log10 of the molar value. Activity calls are given as the source filed them. The calls are words filed in the database; no cut-off is given here.
# Tests used:
# [1] = Binding affinity to human PD1 (34-150 residues) extracellular domain C93S mutant expressed in Escherichia coli BL21 (DE3) incubated for 2 hrs by TR-FRET assay
# PBMC = experiment: Effect on CD69 expression in human PBMC; assay type: functional
# Summary of the method: (§1)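 PBMCs from healthy donors were isolated by density-gradient centrifugation. They were added at 400 000 cells/well onto preseeded CHO-K1 hPD-L1 aAPCs and cultured 48 h with compound, DMSO or atezolizumab (5 μg/mL). Cells were detached and stained 20 min at room temperature for CD69, CD4, CD8 and PD-1, then analysed by flow cytometry. Values are mean ± SD of three independent experiments with different donors; Student's t test.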
# [2] = target: Programmed cell death 1 ligand 1 (Mus musculus) (UniProt Q9EP73); experiment: Binding affinity to mouse PD1-L1 (19-134 residues) expressed in Escherichia coli BL21 (DE3) incubated for 1 hr by MST analysis
# Programmed cell death 1 ligand 1 (Mus musculus), sequence (Q9EP73 whole entry, the tested form may be a part): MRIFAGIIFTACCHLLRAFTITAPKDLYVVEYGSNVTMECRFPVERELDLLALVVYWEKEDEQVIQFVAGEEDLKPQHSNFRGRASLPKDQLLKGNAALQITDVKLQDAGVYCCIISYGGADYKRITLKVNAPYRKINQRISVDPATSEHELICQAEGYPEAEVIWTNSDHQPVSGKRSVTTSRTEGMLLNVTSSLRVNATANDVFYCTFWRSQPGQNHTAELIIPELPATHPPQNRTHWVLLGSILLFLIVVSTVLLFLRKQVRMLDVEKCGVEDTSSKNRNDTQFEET
# [3] = target: T1, Programmed cell death protein 1/Programmed cell death 1 ligand 1 (Homo sapiens, UniProt Q15116+Q9NZQ7); experiment: Inhibition of PD-1/PD-L1 immune checkpoint using PD-L1 expressing human aAPCs and PD-1 expressing human PBMC assessed as increase in PD-1 receptor expression on surface of CD8+ T cells incubated for 48 hrs by flow cytometry; summary of the method: as §1
# T1 sequence (Q15116 whole entry): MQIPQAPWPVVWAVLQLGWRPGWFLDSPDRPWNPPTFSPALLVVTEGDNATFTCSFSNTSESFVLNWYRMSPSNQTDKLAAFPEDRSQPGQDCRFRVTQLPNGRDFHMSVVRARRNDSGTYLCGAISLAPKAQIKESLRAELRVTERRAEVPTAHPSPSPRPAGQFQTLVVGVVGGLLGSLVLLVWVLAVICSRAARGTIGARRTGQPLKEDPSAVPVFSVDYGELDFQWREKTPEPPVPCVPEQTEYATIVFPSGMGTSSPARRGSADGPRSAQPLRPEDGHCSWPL
# T1 sequence (Q9NZQ7 whole entry): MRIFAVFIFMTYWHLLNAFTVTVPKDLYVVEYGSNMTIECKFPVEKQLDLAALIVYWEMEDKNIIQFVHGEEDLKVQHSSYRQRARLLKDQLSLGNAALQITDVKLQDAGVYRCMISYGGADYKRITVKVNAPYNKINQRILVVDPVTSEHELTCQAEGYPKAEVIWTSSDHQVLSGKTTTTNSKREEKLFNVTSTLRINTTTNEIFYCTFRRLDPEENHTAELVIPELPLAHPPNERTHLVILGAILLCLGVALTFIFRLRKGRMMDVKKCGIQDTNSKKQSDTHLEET
# [4] = target: T1, Programmed cell death protein 1/Programmed cell death 1 ligand 1; experiment: Inhibition of PD-1/PD-L1 immune checkpoint using PD-L1 expressing human aAPCs and PD-1 expressing human PBMC assessed as increase in PD-1 receptor expression on surface of CD4+ T cells incubated for 48 hrs by flow cytometry; summary of the method: as §1
# Jurkat [5] = experiment: Toxicity in human Jurkat cells at >100 uM incubated for 24 hrs; assay type: cell-based
# [6] = target: Programmed cell death protein 1/Programmed cell death 1 ligand 1 (Homo sapiens, UniProt Q9NZQ7); experiment: (§2) Inhibition of hPD-1/hPD-L1 immune checkpoint using PD-L1 expressing human aAPCs and PD-1 expressing human Jurkat cells assessed as activation of effector Jurkat T cells incubated for 6 hrs by luciferase reporter gene based immune checkpoint blockade cell-based assay
# Programmed cell death protein 1/Programmed cell death 1 ligand 1 (Homo sapiens, UniProt Q9NZQ7), sequence (Q15116 whole entry): as the sequence (Q15116 whole entry) above
# Programmed cell death protein 1/Programmed cell death 1 ligand 1 (Homo sapiens, UniProt Q9NZQ7), sequence (Q9NZQ7 whole entry): as the sequence (Q9NZQ7 whole entry) above
# Summary of the method: (§3)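 CHO-K1 aAPCs expressing hPD-L1 and a TCR ligand were seeded at 10 000/well 17 h ahead. Compounds were serially diluted 2.5-fold in DMSO, then 1000-fold into RPMI with 1% FBS (0.1% DMSO final). Jurkat hPD-1 NFAT-RE luciferase effector cells were added at 20 000/well for 6 h. Bio-Glo luminescence was read as fold induction over DMSO controls. EC50 came from Hill fits with the durvalumab maximum as the ceiling. Mean ± SEM, 4–7 experiments.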
# [7] = target: T1, Programmed cell death protein 1/Programmed cell death 1 ligand 1; experiment: Inhibition of hPD-1/hPD-L1 immune checkpoint using PD-L1 expressing human aAPCs and PD-1 expressing human Jurkat cells assessed as activation of effector Jurkat T cells at 50 uM incubated for 6 hrs by luciferase reporter gene based immune checkpoint blockade cell-based assay relative to control; summary of the method: as §3
# [8] = target: T1, Programmed cell death protein 1/Programmed cell death 1 ligand 1; experiment: Inhibition of hPD-1/hPD-L1 immune checkpoint using PD-L1 expressing human aAPCs and PD-1 expressing human Jurkat cells assessed as activation of effector Jurkat T cells at 0.01 to 100 uM incubated for 6 hrs by luciferase reporter gene based immune checkpoint blockade cell-based assay; settings: dose microM 0.01-100, time 6.0 hrs; summary of the method: as §3
# [9] = target: Programmed cell death 1 ligand 1 (Homo sapiens) (UniProt Q9NZQ7); experiment: Binding affinity to human PD-L1 (18 to 134 residues) assessed as induction of protein dimerization by 1H NMR method
# Programmed cell death 1 ligand 1 (Homo sapiens), sequence (Q9NZQ7 whole entry, the tested form may be a part): as the sequence (Q9NZQ7 whole entry) above
# [10] = Binding affinity to Fc-tagged human PD-1 assessed as induction of dissociation of PD-1 N66A mutant/His-and Fc-tagged human PD-L1complex pre-incubated for 30 mins with PDL1 and measured after 1 hr by competitive ELISA
# [11] = target: T1, Programmed cell death protein 1/Programmed cell death 1 ligand 1; experiment: as §2; summary of the method: as §3
# Homo sapiens [12] = species on record: Homo sapiens; experiment: Binding affinity to 15N labelled human PD1 N66A mutant assessed as induction of dissociation of PD-1 N66A mutant/PDL1 complex by w-AIDA-NMR 2D assay
# Summary of the method: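 Uniformly 15N-labelled hPD-1 N66A mutant, expressed in bacteria grown at 28 °C in M9 medium with 15NH4Cl as the sole nitrogen source and induced with 1 mM IPTG. Protein was refolded from inclusion bodies and purified by size-exclusion chromatography in 25 mM sodium phosphate pH 6.4, 100 mM NaCl. 1H–15N signals were followed by SOFAST HMQC.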
# Homo sapiens [13] = species on record: Homo sapiens; experiment: Binding affinity to 15N labelled human PD1 N66A mutant assessed as induction of dissociation of PD-1 N66A mutant/PDL1 complex by w-AIDA-NMR 1D assay
# Jurkat [14] = experiment: Toxicity in human Jurkat cells assessed as reduction in cell viability at 40 uM incubated for 24 hrs relative to control; assay type: cell-based
# [15] = Solubility in water; assay type: physicochemical; settings: buffer
# [16] = Solubility in DMSO; assay type: physicochemical
compound,measurement,setting,value
O=Cc1ccc(OCc2cccc(-c3ccc4c(c3)OCCO4)c2Br)c(Br)c1,pIC50,[1],4.45
O=C(O)[C@@H]1CCCCN1Cc1ccc(OCc2cccc(-c3ccccc3)c2Br)cc1,Activity,PBMC,inactive
same,Activity,[2],inactive
same,inhibition,[3],Active
same,inhibition,[4],Active
same,Activity,Jurkat [5],Non-Toxic
same,pEC50,[6],5.18
same,fold change (FC),[7],2.1
same,Activity,[8],Active
same,Activity,[9],Active
same,pIC50,[10],8.83
same,pIC50,[1],7.82
Cc1c(COc2ccc(CN3CCCC[C@H]3C(=O)O)cc2)cccc1-c1ccccc1,Activity,[2],inactive
same,Activity,[8],Active
N#Cc1cc(COc2cc(OCc3cccc(-c4ccccc4)c3Br)c(Cl)cc2C=O)ccn1,pEC50,[11],< 4.40
same,Activity,[8],Active
same,pIC50,[1],4.53
Fc1cccc(-c2cccc(CBr)c2Br)c1,pIC50,[1],4.00
BrCc1cccc(-c2ccccc2)c1Br,Activity,Homo sapiens [12],Active
same,pIC50,[1],4.29
same,Activity,Homo sapiens [13],Active
O=Cc1cc(Cl)c(OCc2cccc(-c3ccccc3)c2Br)cc1O,pIC50,[1],< 4.00
O=C(O)[C@@H]1CCCCN1Cc1ccc(OCc2cccc(-c3cccc(F)c3)c2Br)c(Br)c1,pIC50,[1],7.19
Cc1cc(C=O)ccc1OCc1cccc(-c2ccccc2)c1Br,pIC50,[1],4.30
O=Cc1cc(Cl)c(OCc2cccc(-c3ccccc3)c2-c2ccccc2)cc1O,pIC50,[1],< 4.00
Cc1c(COc2cc(OCc3cccc(C#N)c3)c(CN3C[C@H](O)C[C@@H]3C(=O)O)cc2Cl)cccc1-c1ccc2c(c1)OCCO2,Activity,Jurkat [14],50%
same,Activity,[2],inactive
O=Cc1ccc(OCc2cccc(-c3cccc(F)c3)c2Br)c(Br)c1,pIC50,[1],4.26
O=C(O)[C@@H]1C[C@H](O)CN1Cc1ccc(OCc2cccc(-c3ccccc3)c2-c2ccccc2)c(Br)c1,pIC50,[1],4.53
O=Cc1ccc(OCc2cccc(-c3ccccc3)c2-c2ccccc2)c(Br)c1,pIC50,[1],< 4.00
O=Cc1ccc(OCc2cccc(-c3ccccc3)c2Br)cc1,pIC50,[1],4.30
N#Cc1ccc(-c2cccc(COc3ccc(C=O)cc3Br)c2Br)cc1,pIC50,[1],< 4.00
O=S1(=O)CCN(Cc2cccc(OCc3cccc(-c4cccc(F)c4)c3Br)c2)CC1,pIC50,[1],4.65
N#Cc1cccc(COc2cc(OCc3cccc(-c4ccccc4)c3Br)c(Cl)cc2C=O)c1,pEC50,[11],< 4.40
same,Activity,[8],Active
same,pIC50,[1],6.26
N#Cc1cc(COc2cc(OCc3cccc(-c4ccccc4)c3Br)c(Cl)cc2CN2C[C@@H](O)C[C@H]2C(=O)O)ccn1,solubility,[15],Insoluble
same,solubility,[16],Insoluble
same,pEC50,[6],4.91
same,Activity,[8],Active
same,Activity,[9],Active
same,pIC50,[1],8.41
COc1cc(C=O)ccc1OCc1cccc(-c2ccccc2)c1Br,pIC50,[1],< 4.00
OCc1cccc(-c2ccc3c(c2)OCCO3)c1F,pIC50,[1],4.26
CC(=O)NCCNCc1ccc(OCc2cccc(-c3ccc(C#N)cc3)c2Br)c(Br)c1,pIC50,[1],5.29
OCc1cccc(-c2ccccc2)c1-c1ccccc1,pIC50,[1],< 4.00
O=Cc1ccc(OCc2cccc(-c3ccccc3)c2Br)c(Br)c1,pIC50,[1],4.30
O=S1(=O)CCN(Cc2ccc(OCc3cccc(-c4cccc(F)c4)c3Br)c(Br)c2)CC1,pIC50,[1],5.37
BrCc1cccc(-c2ccc3c(c2)OCCO3)c1Br,pIC50,[1],4.19
CC(=O)NCCNCc1ccc(OCc2cccc(-c3cccc(F)c3)c2Br)c(Br)c1,pIC50,[1],6.97
O=C(O)[C@@H]1CCCCN1Cc1ccc(OCc2cccc(-c3ccc4c(c3)OCCO4)c2Br)c(Br)c1,pEC50,[6],< 4.40
same,Activity,[8],Active
same,pIC50,[1],6.40
O=Cc1ccc(OCc2cccc(-c3ccc4c(c3)OCCO4)c2F)c(Br)c1,pIC50,[1],< 4.00
N#Cc1ccc(-c2cccc(CBr)c2Br)cc1,pIC50,[1],4.18
CC(=O)NCCNCc1ccc(OCc2cccc(-c3ccc4c(c3)OCCO4)c2F)c(Br)c1,pIC50,[1],7.64
N#Cc1cc(COc2cc(OCc3cccc(-c4ccccc4)c3-c3ccccc3)c(Cl)cc2C=O)ccn1,pEC50,[11],< 4.40
same,Activity,[8],Active
same,pIC50,[1],4.62
OCc1cccc(-c2ccccc2)c1F,Activity,Homo sapiens [12],Active
same,pIC50,[1],4.25
same,Activity,Homo sapiens [13],Active
COC(=O)c1ccc(OCc2cccc(-c3ccccc3)c2Br)c(Br)c1,pIC50,[1],4.54
OCc1cccc(OCc2cccc(-c3cccc(F)c3)c2Br)c1,pIC50,[1],< 4.00
